ChEMBL document CHEMBL4371031, “In Vitro Antiviral Activity of New Oxazoline Derivatives as Potent Poliovirus Inhibitors” (J Med Chem, 2019)

Experiments:
Poliovirus 3 [1] = assay: Antiviral activity against Human poliovirus 3 Sabin 3 infected in human HeLa cells assessed as reduction in virus-induced cytopathic effect after 72 hrs by crystal violet staining-based assay; assay type: functional, organism-based; settings: Enterovirus C, Sabin 3, HeLa
Procedure, shortened: (§1)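 HeLa cells grown in MEM-10% FBS, seeded at 2x10^5 cells/mL in MEM-2% FBS and preincubated 24 h at 37°C, 5% CO2. Compound and virus were cross-titrated […] compound in 0.5 log10 steps (7-point curves), with duplicate wells and three replicate tests per virus. After 72 h at 37°C, cells were crystal violet stained and read at 590 nm. EC50 came from a four-parameter fit; if all virus dilutions gave >80% monolayer destruction, the value was […].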

Poliovirus 1 [2] = assay: Antiviral activity against Human poliovirus 1 10225 infected in human HeLa cells assessed as reduction in virus-induced cytopathic effect after 72 hrs by crystal violet staining-based assay; assay type: functional, organism-based; settings: Enterovirus C, 10225, HeLa; procedure, shortened: as §1
Poliovirus 2 [3] = assay: Antiviral activity against Human poliovirus 2 10226 infected in human HeLa cells assessed as reduction in virus-induced cytopathic effect after 72 hrs by crystal violet staining-based assay; assay type: functional, organism-based; settings: Enterovirus C, 10226, HeLa; procedure, shortened: as §1
Poliovirus 1 [4] = assay: Antiviral activity against Human poliovirus 1 10236 infected in human HeLa cells assessed as reduction in virus-induced cytopathic effect after 72 hrs by crystal violet staining-based assay; assay type: functional, organism-based; settings: Enterovirus C, 10236, HeLa; procedure, shortened: as §1
Poliovirus 1 [5] = assay: Antiviral activity against Human poliovirus 1 10691 infected in human HeLa cells assessed as reduction in virus-induced cytopathic effect after 72 hrs by crystal violet staining-based assay; assay type: functional, organism-based; settings: Enterovirus C, 10691, HeLa; procedure, shortened: as §1
Poliovirus 1 [6] = assay: Antiviral activity against Human poliovirus 1 10222 infected in human HeLa cells assessed as reduction in virus-induced cytopathic effect after 72 hrs by crystal violet staining-based assay; assay type: functional, organism-based; settings: Enterovirus C, 10222, HeLa; procedure, shortened: as §1
Poliovirus 2 [7] = assay: Antiviral activity against Human poliovirus 2 10219 infected in human HeLa cells assessed as reduction in virus-induced cytopathic effect after 72 hrs by crystal violet staining-based assay; assay type: functional, organism-based; settings: Enterovirus C, 10219, HeLa; procedure, shortened: as §1
Poliovirus 1 [8] = assay: Antiviral activity against Human poliovirus 1 10238 infected in human HeLa cells assessed as reduction in virus-induced cytopathic effect after 72 hrs by crystal violet staining-based assay; assay type: functional, organism-based; settings: Enterovirus C, 10238, HeLa; procedure, shortened: as §1
Poliovirus 2 [9] = assay: Antiviral activity against Human poliovirus 2 10229 infected in human HeLa cells assessed as reduction in virus-induced cytopathic effect after 72 hrs by crystal violet staining-based assay; assay type: functional, organism-based; settings: Enterovirus C, 10229, HeLa; procedure, shortened: as §1
Poliovirus 2 [10] = assay: Antiviral activity against Human poliovirus 2 10232 infected in human HeLa cells assessed as reduction in virus-induced cytopathic effect after 72 hrs by crystal violet staining-based assay; assay type: functional, organism-based; settings: Enterovirus C, 10232, HeLa; procedure, shortened: as §1
Poliovirus 1 [11] = assay: Antiviral activity against Poliovirus Sabin 1 infected in human HeLa cells assessed as reduction in virus-induced cytopathic effect after 72 hrs by crystal violet staining-based assay; assay type: functional, organism-based; settings: Enterovirus C; procedure, shortened: as §1
Poliovirus 2 [12] = assay: Antiviral activity against Human poliovirus 2 10243 infected in human HeLa cells assessed as reduction in virus-induced cytopathic effect after 72 hrs by crystal violet staining-based assay; assay type: functional, organism-based; settings: Enterovirus C, 10243, HeLa; procedure, shortened: as §1
[13] = Cytotoxicity against human HeLa cells after 72 hrs by ATP-bioluminescence cell viability assay; assay type: cell-based
Procedure, shortened: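 Luminescent ATP cell-viability read-out on HeLa cells with compound only, run under conditions similar to the cytopathic-effect assay (72 h, 37°C). Signal was compared with cell-only wells. CC50 was derived from the titration curves.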

Poliovirus 1 [14] = assay: Antiviral activity against Human poliovirus 1 10223 infected in human HeLa cells assessed as reduction in virus-induced cytopathic effect after 72 hrs by crystal violet staining-based assay; assay type: functional, organism-based; settings: Enterovirus C, 10223, HeLa; procedure, shortened: as §1
Poliovirus 1 [15] = assay: Antiviral activity against Human poliovirus 1 10689 infected in human HeLa cells assessed as reduction in virus-induced cytopathic effect after 72 hrs by crystal violet staining-based assay; assay type: functional, organism-based; settings: Enterovirus C, 10689, HeLa; procedure, shortened: as §1
Poliovirus 1 [16] = assay: Antiviral activity against Human poliovirus 1 10694 infected in human HeLa cells assessed as reduction in virus-induced cytopathic effect after 72 hrs by crystal violet staining-based assay; assay type: functional, organism-based; settings: Enterovirus C, 10694, HeLa; procedure, shortened: as §1
Poliovirus 3 [17] = assay: Antiviral activity against Human poliovirus 3 Saukett infected in human HeLa cells assessed as reduction in virus-induced cytopathic effect after 72 hrs by crystal violet staining-based assay; assay type: functional, organism-based; settings: Enterovirus C; procedure, shortened: as §1
Poliovirus 2 [18] = assay: Antiviral activity against Human poliovirus 2 10228 infected in human HeLa cells assessed as reduction in virus-induced cytopathic effect after 72 hrs by crystal violet staining-based assay; assay type: functional, organism-based; settings: Enterovirus C, 10228, HeLa; procedure, shortened: as §1
Poliovirus 1 [19] = assay: Antiviral activity against Human poliovirus 1 10242 infected in human HeLa cells assessed as reduction in virus-induced cytopathic effect after 72 hrs by crystal violet staining-based assay; assay type: functional, organism-based; settings: Enterovirus C, 10242, HeLa; procedure, shortened: as §1
Poliovirus 1 [20] = assay: Antiviral activity against Human poliovirus 1 10224 infected in human HeLa cells assessed as reduction in virus-induced cytopathic effect after 72 hrs by crystal violet staining-based assay; assay type: functional, organism-based; settings: Enterovirus C, 10224, HeLa; procedure, shortened: as §1
Poliovirus 3 [21] = assay: Antiviral activity against Human poliovirus 3 Leon infected in human HeLa cells assessed as reduction in virus-induced cytopathic effect after 72 hrs by crystal violet staining-based assay; assay type: functional, organism-based; settings: Enterovirus C; procedure, shortened: as §1
[22] = Therapeutic ratio of CC50 for human HeLa cells to EC50 for Poliovirus Sabin 2 infected in human HeLa cells; assay type: toxicity, cell-based; settings: read-out: Ratio CC50/EC50
Poliovirus 2 [23] = assay: Antiviral activity against Human poliovirus 2 Lansing infected in human HeLa cells assessed as reduction in virus-induced cytopathic effect after 72 hrs by crystal violet staining-based assay; assay type: functional, organism-based; settings: Enterovirus C; procedure, shortened: as §1
Poliovirus 1 [24] = assay: Antiviral activity against Human poliovirus 1 10692 infected in human HeLa cells assessed as reduction in virus-induced cytopathic effect after 72 hrs by crystal violet staining-based assay; assay type: functional, organism-based; settings: Enterovirus C, 10692, HeLa; procedure, shortened: as §1
Poliovirus 2 [25] = assay: Antiviral activity against Human poliovirus 2 Sabin 2 infected in human HeLa cells assessed as reduction in virus-induced cytopathic effect after 72 hrs by crystal violet staining-based assay; assay type: functional, organism-based; settings: Enterovirus C, Sabin 2, HeLa; procedure, shortened: as §1
Poliovirus 2 [26] = assay: Antiviral activity against Human poliovirus 2 10230 infected in human HeLa cells assessed as reduction in virus-induced cytopathic effect after 72 hrs by crystal violet staining-based assay; assay type: functional, organism-based; settings: Enterovirus C, 10230, HeLa; procedure, shortened: as §1
Poliovirus 1 [27] = assay: Antiviral activity against Human poliovirus 1 10690 infected in human HeLa cells assessed as reduction in virus-induced cytopathic effect after 72 hrs by crystal violet staining-based assay; assay type: functional, organism-based; settings: Enterovirus C, 10690, HeLa; procedure, shortened: as §1
Poliovirus 3 [28] = assay: Antiviral activity against Human poliovirus 3 10804 infected in human HeLa cells assessed as reduction in virus-induced cytopathic effect after 72 hrs by crystal violet staining-based assay; assay type: functional, organism-based; settings: Enterovirus C, 10804, HeLa; procedure, shortened: as §1
Poliovirus 1 [29] = assay: Antiviral activity against Human poliovirus 1 10693 infected in human HeLa cells assessed as reduction in virus-induced cytopathic effect after 72 hrs by crystal violet staining-based assay; assay type: functional, organism-based; settings: Enterovirus C, 10693, HeLa; procedure, shortened: as §1
Poliovirus 1 [30] = assay: Antiviral activity against Human poliovirus 1 Brunhilde infected in human HeLa cells assessed as reduction in virus-induced cytopathic effect after 72 hrs by crystal violet staining-based assay; assay type: functional, organism-based; settings: Enterovirus C; procedure, shortened: as §1

Row | Compound | EC50 (Poliovirus 3 [1]) [nM] | EC50 (Poliovirus 1 [2]) [nM] | EC50 (Poliovirus 2 [3]) [nM] | EC50 (Poliovirus 1 [4]) [nM] | EC50 (Poliovirus 1 [5]) [nM] | EC50 (Poliovirus 1 [6]) [nM] | EC50 (Poliovirus 2 [7]) [nM] | EC50 (Poliovirus 1 [8]) [nM] | EC50 (Poliovirus 2 [9]) [nM] | EC50 (Poliovirus 2 [10]) [nM] | EC50 (Poliovirus 1 [11]) [nM] | EC50 (Poliovirus 2 [12]) [nM] | CC50 at 72 h [13] [nM] | EC50 (Poliovirus 1 [14]) [nM] | EC50 (Poliovirus 1 [15]) [nM] | EC50 (Poliovirus 1 [16]) [nM] | EC50 (Poliovirus 3 [17]) [nM] | EC50 (Poliovirus 2 [18]) [nM] | EC50 (Poliovirus 1 [19]) [nM] | EC50 (Poliovirus 1 [20]) [nM] | further results
1 | Cc1ccc(C(=O)CCCCSc2ccc(C3=NCCO3)cc2)s1 | 330 | > 10000 | 130 | 720 | 560 | 4900 | 1200 | 7470 | 2770 | 6330 | 118 | 1770 | 20000 | 3730 | 2030 | 6230 | 1670 | 9100 | 8200 | > 10000 | EC50 (Poliovirus 3 [21]): 1110 nM; selectivity ratio [22]: 146; EC50 (Poliovirus 2 [23]): 2270 nM; EC50 (Poliovirus 1 [24]): > 10000 nM; EC50 (Poliovirus 2 [25]): 160 nM; EC50 (Poliovirus 2 [26]): 5330 nM; EC50 (Poliovirus 1 [27]): 2000 nM; EC50 (Poliovirus 3 [28]): 440 nM; EC50 (Poliovirus 1 [29]): > 10000 nM; EC50 (Poliovirus 1 [30]): 470 nM
2 | Cc1ccc(C(=O)CCC/C=C/c2ccc(C3=NCCO3)cc2)s1 | 50 | 810 | 20 | 720 | 980 | 1130 | 30 | 190 | 510 | 23 | 338 | 30 | > 50000 | 20 | 34 | 2300 | 40 | 500 | 20 | 1110 | EC50 (Poliovirus 3 [21]): 950 nM; selectivity ratio [22]: > 1850; EC50 (Poliovirus 2 [23]): 60 nM; EC50 (Poliovirus 1 [24]): 780 nM; EC50 (Poliovirus 2 [25]): 30 nM; EC50 (Poliovirus 2 [26]): 30 nM; EC50 (Poliovirus 1 [27]): 1260 nM; EC50 (Poliovirus 3 [28]): 20 nM; EC50 (Poliovirus 1 [29]): 980 nM; EC50 (Poliovirus 1 [30]): 70 nM
3 | Cc1ccc(C(=O)CCCCOc2ccc(C3=NCCO3)cc2)s1 | 320 | 35700 | > 100000 | 2720 | 67500 | 7890 | 30 | 2100 | 550 | 540 | 90800 | 40 | > 50000 | 70 | 60 | 7220 | 350 | 10100 | 37900 | > 100000 | EC50 (Poliovirus 3 [21]): 170 nM; selectivity ratio [22]: > 1670; EC50 (Poliovirus 2 [23]): 590 nM; EC50 (Poliovirus 1 [24]): > 100000 nM; EC50 (Poliovirus 2 [25]): 30 nM; EC50 (Poliovirus 2 [26]): 100 nM; EC50 (Poliovirus 1 [27]): 48700 nM; EC50 (Poliovirus 3 [28]): > 100000 nM; EC50 (Poliovirus 1 [29]): 24200 nM; EC50 (Poliovirus 1 [30]): 990 nM
